# Ends that are not written are not given here.
# T1: SCRIB_3 (Homo sapiens, UniProt Q14160)
# T1 sequence (Q14160 1004-1093 limits assumed): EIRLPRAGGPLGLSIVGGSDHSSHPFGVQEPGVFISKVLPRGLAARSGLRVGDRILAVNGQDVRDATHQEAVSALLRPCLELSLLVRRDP
# T2: GST-Scrib PDZ3 (human, UniProt Q14160 994-1103)
# T2 sequence (looked up): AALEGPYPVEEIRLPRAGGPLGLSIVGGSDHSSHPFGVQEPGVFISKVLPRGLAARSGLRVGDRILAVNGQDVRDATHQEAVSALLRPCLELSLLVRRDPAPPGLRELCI
# B1: GFP-Vangl2ΔTSV: GFP-Vangl2 with deletion of the classical PDZ binding motif (protein)
# chain: MDTESQYSGYSYKSGHSRSSRKHRDRRDRHRSKSRDGGRGDKSVTIQAPGEPLLDNESTRGDERDDNWGETTTVVTGTSEHSISHDDLTRIAKDMEDSVPLDCSRHLGVAAGATLALLSFLTPLAFLLLPPLLWREELEPCGTACEGLFISVAFKLLILLLGSWALFFRRPKASLPRVFVLRALLMVLVFLLVVSYWLFYGVRILDARERSYQGVVQFAVSLVDALLFVHYLAVVLLELRQLQPQFTLKVVRSTDGASRFYNVGHLSIQRVAVWILEKYYHDFPVYNPALLNLPKSVLAKKVSGFKVYSLGEENSTNNSTGQSRAVIAAAARRRDNSHNEYYYEEAEHERRVRKRRARLVVAVEEAFTHIKRLQEEEQKNPREVMDPREAAQAIFASMARAMQKYLRTTKQQPYHTMESILQHLEFCITHDMTPKAFLERYLAAGPTIQYHKERWLAKQWTLVSEEPVTNGLKDGIVFLLKRQDFSLVVSTKKVPFFKLSEEFVDPKSHKFVMRLQSE
# B2: soluble non-biotinylated βPIX carboxy-terminal peptide (HTRF) (peptide)
# chain: VLKNMNDPAWDETNL
# B3: synthetic E6 carboxy-terminal peptide (peptide)
# peptide: MSCCRSSRTRRETQL
# B4: GFP-Vangl2: GFP fusion of Vangl2 overexpressed in cells (protein)
# chain: MDTESQYSGYSYKSGHSRSSRKHRDRRDRHRSKSRDGGRGDKSVTIQAPGEPLLDNESTRGDERDDNWGETTTVVTGTSEHSISHDDLTRIAKDMEDSVPLDCSRHLGVAAGATLALLSFLTPLAFLLLPPLLWREELEPCGTACEGLFISVAFKLLILLLGSWALFFRRPKASLPRVFVLRALLMVLVFLLVVSYWLFYGVRILDARERSYQGVVQFAVSLVDALLFVHYLAVVLLELRQLQPQFTLKVVRSTDGASRFYNVGHLSIQRVAVWILEKYYHDFPVYNPALLNLPKSVLAKKVSGFKVYSLGEENSTNNSTGQSRAVIAAAARRRDNSHNEYYYEEAEHERRVRKRRARLVVAVEEAFTHIKRLQEEEQKNPREVMDPREAAQAIFASMARAMQKYLRTTKQQPYHTMESILQHLEFCITHDMTPKAFLERYLAAGPTIQYHKERWLAKQWTLVSEEPVTNGLKDGIVFLLKRQDFSLVVSTKKVPFFKLSEEFVDPKSHKFVMRLQSETSV
# B5: HA-tagged Vangl2: HA-tagged Vangl2 expressed in HEK 293T cells (protein)
# chain: B4 chain
# Assays:
# [1] = tested on: Scrib PDZ1; assay: HTRF peptide binding to Scrib PDZ1; set-up: species or system human
# [2] = molecular target: T1, SCRIB_3; assay: HTRF peptide-GST-PDZ binding
# [3] = tested on: Xenopus embryo; assay: Neural tube closure in Xenopus embryos; assay type: in vivo, Xenopus laevis; conditions: MO injected in dorsal blastomeres at 4- to 8-cell stage
# [4] = tested on: T47D cells; assay: Boyden chamber cell migration, T47D; assay type: cell-based; conditions: stimulation with 1 nM HRG, 12 h
# In short: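 Transwell migration through 8-μm pore polycarbonate membranes, underside coated with 25 μg/ml rat-tail collagen I. T47D cells were lipofectamine-transfected with pEGFP, pEGFP-Vangl2 or mutants, serum-starved 16 h, and seeded in the top chamber. The bottom chamber held medium with or without HRG for 12 h. Non-migrated cells were scraped off; migrated cells were fixed in 4% formaldehyde, crystal violet-stained (0.1%) and counted. Fold change, three independent experiments summed.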
# [5] = molecular target: T2, GST-Scrib PDZ3; assay: AlphaScreen or HTRF
# [6] = tested on: Scrib PDZ4; assay: GST-Scrib PDZ pull-down, individual domain; assay type: binding, human; conditions: pull-down on HEK 293T extracts
# [7] = tested on: Scrib PDZ3 domain; assay: GST-Scrib PDZ pull-down, individual domain; assay type: binding, human; conditions: pull-down on HEK 293T extracts
# [8] = tested on: GST fused to the four Scrib PDZ domains; assay: GST-Scrib PDZ pull-down; assay type: binding, human; conditions: pull-down on transfected HEK 293T extracts
# [9] = tested on: wild-type MEFs; assay: Boyden chamber cell migration, wild-type MEF; assay type: cell-based, mouse; conditions: serum-induced
# In short: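 MEFs, wild-type or Crc/Crc, nucleofected transiently with GFP or GFP-Vangl2, then serum-starved 16 h and plated in the upper chamber of 8-μm pore polycarbonate transwells. Filter underside coated with human fibronectin ([…]). Serum (FCS) served as chemoattractant. Migrated cells were fixed in 4% formaldehyde, stained with 0.1% crystal violet and counted. Mann–Whitney U test versus control.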
# [10] = tested on: MEF^Crc/Crc; assay: Boyden chamber cell migration, MEF Crc/Crc; assay type: cell-based, mouse; conditions: MEFs deficient for Scrib, serum-induced
# [11] = tested on: SNX27; assay: Co-affinity purification with SNX27, HEK 293T; assay type: cell-based; conditions: streptavidin affinity purification, Western blot
molecule,measurement,setting,value
H-VLKNMNDPAWDETNL-OH [βPIX],binding to Scrib PDZ1,[1],strongly bound
same,binding to Scrib PDZ3,[2]; HTRF,able to bind
KSHKFVMRLQSETSV [Vangl2],EC50,[2],13 µM
SNX27 MO: morpholino 5′-TCCCCCTCCTCGTCCGCCATCTTTT-3′ targeting SNX27 translation initiation (all phosphorodiamidate morpholino (PMO)),neural tube closure,[3],neural tube closure was strongly impaired in a dose-dependent manner
B1,effect on cell migration,[4],in contrast to the deletion of the classical PDZ binding motif
B2,EC50,[5],8 µM
B3,EC50,[5],0.4 µM
B4,binding to individual GST-Scrib PDZ4,[6],some weak binding
same,effect on cell migration,[4],increased cell migration
same,effect on cell migration,[4]; listed as GFP-Vangl2^Lp,did not affect this increased cell migration
same,binding to individual GST-Scrib PDZ3,[7],most efficient
same,binding to GST-Scrib PDZ1-4,[8],efficient binding
same,effect on cell migration,[9],increased cell migration
same,effect on cell migration,[10],not significantly affected relative to control conditions
B5,interaction with SNX27,[11],interacts
